Screening data from PubChem BioAssay.
Shown are actives, neighbours in structure and some others; about 3.8% of the full set was active somewhere.
Kir21 inh = inhibitors of mouse Kir2.1 inward-rectifier potassium channel | B-score at 10 µM | HEK293-Kir2.1, FluxOR thallium flux fluorescence; active compounds read low | Inward rectifier potassium channel 2 (Mus musculus), P35561 | 0.85% of 310,000 active;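 active = fluorescence ratio B-score at or below minus 3 SD of library scores, with starting-brightness B-score within 2 SD, cut at about -4.2 in these data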;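 also: channel flux triggered by added potassium and thallium sulfate stimulus; B-score of peak minus minimum fluorescence over baseline after thallium stimulus; more negative B-score means stronger Kir2.1 block with less thallium influx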
KCNK3 inh = human KCNK3 channel inhibitors, primary screen, CHO cells, FluxOR thallium flux, B-score; 0.84% of 340,000 active; B-score at 10 µM; FluxOR fluorescence; active compounds read low; Potassium channel subfamily K member 3 (Homo sapiens), O14649;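 active = B-score under library mean minus 4 SD, starting fluorescence ratio at most library mean plus 5 SD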;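 also: more negative B-score means stronger inhibition of thallium flux through KCNK3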
KCNK9 inh = KCNK9 potassium channel inhibitors, primary screen, HEK293 cells, thallium flux; B-score at 10 µM; AID 488922, 2010; Potassium channel subfamily K member 9 (Homo sapiens), Q9NPC2; FluxOR thallium flux fluorescence; active compounds read low; 1.2% of 310,000 active;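 active = ratio B-score over 3 SD below the library mean, with starting fluorescence within 5 SD of its mean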;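 also: negative B-score means less thallium flux so channel inhibition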
hERG rescue = hERG rescue from dofetilide block, primary screen, cell-based, CHO-hERG, FluxOR thallium flux, dofetilide IC70; dofetilide IC70 present; activation (rescue from dofetilide block), less the hit threshold, % at 10 µM; 0.51% of 310,000 active;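 active = activation above the mean of controls blocked by dofetilide plus 5 SD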;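 also: thallium influx through hERG after potassium depolarization seen as dye fluorescence rise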
KCNQ1 act = potentiators or activators of KCNQ1 channel, primary screen, cell-based, thallium flux, high-throughput; B-score at 10 µM; 0.35% of 310,000 active; CHO-K1 KCNQ1, thallium flux FluxOR fluorescence; active compounds read high;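 active = fluorescence ratio B-score, a plate-corrected score, at least three library SD, with initial intensity B-score within 5 SD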
Target sequence (P51787 whole entry, looked up): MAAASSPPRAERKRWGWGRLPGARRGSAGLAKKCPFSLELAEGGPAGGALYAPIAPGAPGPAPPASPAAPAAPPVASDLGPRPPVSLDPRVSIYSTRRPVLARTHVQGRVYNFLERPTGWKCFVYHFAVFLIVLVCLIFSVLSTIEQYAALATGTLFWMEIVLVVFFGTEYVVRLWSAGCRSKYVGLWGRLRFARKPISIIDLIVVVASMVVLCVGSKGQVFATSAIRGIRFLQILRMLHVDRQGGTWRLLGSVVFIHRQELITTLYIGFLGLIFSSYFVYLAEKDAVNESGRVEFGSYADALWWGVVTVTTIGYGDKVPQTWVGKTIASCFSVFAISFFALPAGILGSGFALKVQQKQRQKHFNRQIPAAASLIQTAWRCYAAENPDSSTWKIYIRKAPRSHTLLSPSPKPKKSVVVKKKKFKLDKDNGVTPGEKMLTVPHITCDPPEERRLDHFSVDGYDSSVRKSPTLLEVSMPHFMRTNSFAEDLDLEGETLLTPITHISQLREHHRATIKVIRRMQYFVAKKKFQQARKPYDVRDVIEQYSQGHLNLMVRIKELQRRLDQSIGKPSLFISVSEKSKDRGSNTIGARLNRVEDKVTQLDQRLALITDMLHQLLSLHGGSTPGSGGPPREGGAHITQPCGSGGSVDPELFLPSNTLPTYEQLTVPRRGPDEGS
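System: Stable KCNQ1 CHO-K1 line | Incubation: 90 min dye loading and 20 min compound exposure, both at room temperature | Measure: Ratio B score | Medium: Assay buffer for compound exposure, DMSO matched across wells | Compound dosing: Single-concentration screen | Probe or stimulus: K+/Tl+ depolarizing stimulus | Measured by: Kinetic FluxOR fluorescence, 10 s baseline plus 110 s post-stimulus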
KCNQ1 inh = inhibitors of human KCNQ1 channel, primary screen, cell-based, thallium flux, high-throughput; AID 2642, 2010; B-score at 10 µM; 1.3% of 310,000 active; CHO-K1 KCNQ1, FluxOR thallium flux fluorescence; active compounds read high; Potassium voltage-gated channel subfamily KQT member 1 (Homo sapiens), P51787;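 active = compounds whose thallium flux B-score, printed positive for inhibition, exceeds three library SD while starting fluorescence stays within three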;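 also: channel opened by potassium depolarization with thallium stimulus after 20 min compound exposure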
KCNK9 inh conf = KCNK9 potassium channel inhibitors, confirmation, HEK293 cells, thallium flux, duplicate. inhibition, % at 10 µM. FluxOR thallium flux fluorescence. shares compounds with KCNK9 inh. 43% of 4,900 active;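 active = thallium signal inhibited by more than 5 SD of the compound-free buffer control wells, on both duplicate plates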
Kir2-1 spec = mouse Kir2.1 channel inhibition, confirmation, selectivity assay for KCNK9 modulator project, cell-based, HEK293, thallium flux; Kir2.1 cells, FluxOR thallium flux fluorescence; inhibition, % at 10 µM; shares compounds with KCNK9 inh; 4% of 4,900 active;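 active = thallium signal drop more than 5 SD beyond the mean of the no-compound control wells, seen in both duplicate plates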;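 also: signal is fluorescence rise after thallium addition divided by baseline fluorescence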
HEK293 Tl ctr = thallium flux in non-induced HEK293 cells, confirmation, counter-screen for KCNK9 inhibitor project, cell-based, second counter screen, non-induced KCNK9-HEK293 | shares compounds with KCNK9 inh | FluxOR thallium flux | inhibition, % at 10 µM | 40% of 4,900 active;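 active = thallium signal drop beyond 5 SD of the untreated control mean, on both duplicate plates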
Large screens that a line does not name were inactive (follow-up assays come after a bar, where shown).

COc1ccc(NC(=O)c2ccco2)cc1S(=O)(=O)N1CCCCC1	none | KCNK9 inh conf inactive | Kir2-1 spec inactive | HEK293 Tl ctr inactive
CN(C)CCCCOc1ccccc1-c1ccccc1	none
COc1c(C)cc(Br)cc1C(=O)NC(=S)Nc1ccc(Cl)c(C(=O)O)c1	none | KCNK9 inh conf inactive | Kir2-1 spec inactive | HEK293 Tl ctr inactive
CC(/C=C1\SC(=S)N(NS(=O)(=O)c2ccccc2)C1=O)=C\c1ccccc1	hERG rescue 10, KCNQ1 act 14 | KCNK9 inh conf inactive | Kir2-1 spec inactive | HEK293 Tl ctr inactive
CCOC(=O)c1c(S(=O)(=O)N2CCN(c3ccc(C(C)=O)cc3)CC2)c(C)n(C)c1C	none
CCCc1nc(SCC(=O)N2CCCCCC2)c2c(=O)n(C)c(=O)n(C)c2n1	none (no result: KCNK3 inh)
COC1OC(COCc2ccccc2)C(N)C(OCc2ccccc2)C1OCc1ccccc1 (stereo not drawn)	none (no result: Kir21 inh, KCNK9 inh, hERG rescue, KCNQ1 act, KCNQ1 inh)
Fc1ccc(-c2nc3c(Cl)cc(C(F)(F)F)cn3c2Cl)cc1	none
COc1cccc(SCc2noc(C(=O)NCCC(C)C)c2C(=O)NCCC(C)C)c1	none | KCNK9 inh conf inactive | Kir2-1 spec inactive | HEK293 Tl ctr inactive
COc1ccccc1C(c1nnnn1Cc1ccccc1)N1CCN(c2nc3ccccc3s2)CC1 (stereo not drawn)	none
O=C(CS(=O)(=O)c1ccccc1)Nc1ccccc1Br	none (no result: Kir21 inh, KCNK9 inh, hERG rescue, KCNQ1 act, KCNQ1 inh)
COc1ccc(NCc2nc3ccccc3n2CCOc2ccc(C)cc2)cc1	KCNK9 inh -11 | KCNK9 inh conf 70% | Kir2-1 spec 48% | HEK293 Tl ctr 52%
Cc1cc(C)n(CCc2nc(-c3ccc(F)cc3)cs2)n1	none
Cc1c(C)c(C)c(S(=O)(=O)N2CCSCC2)c(C)c1C	none
COc1cccc(C(=O)C2CCCN(C(=O)CCc3scnc3C)C2)c1 (stereo not drawn)	none
Cc1ccc(OCc2nc(-c3ccccc3)no2)c(C)c1	none | KCNK9 inh conf inactive | Kir2-1 spec inactive | HEK293 Tl ctr 40%
O=C(CSc1ccc(-c2ccccc2)nn1)c1ccccc1	none
Cc1cc(C(=O)COC(=O)c2ccc(Br)o2)c(C)n1Cc1ccco1	none (no result: KCNK3 inh) | KCNK9 inh conf inactive | Kir2-1 spec inactive | HEK293 Tl ctr inactive
Cc1ccnc(Nc2nc(-c3c(C)nc4sccn34)cs2)c1	KCNK9 inh -17 | KCNK9 inh conf 40% | Kir2-1 spec inactive | HEK293 Tl ctr 28%
CO/N=C/c1ccc(OC)c(Oc2nc(OC)cc(OC)n2)c1	none
O=C(/C=C/c1cccc([N+](=O)[O-])c1)NCCSCc1ccc(Cl)cc1	KCNK9 inh -9 | KCNK9 inh conf 54% | Kir2-1 spec inactive | HEK293 Tl ctr 32%
CCOC(=O)C1(CCCc2ccccc2)CCN(C2CCSCC2)CC1	none | KCNK9 inh conf inactive | Kir2-1 spec inactive | HEK293 Tl ctr inactive
O=C(Nc1ccc(F)cc1F)c1sccc1SCc1cccc(C(F)(F)F)c1	KCNK9 inh -12, KCNQ1 inh 8 | KCNK9 inh conf 68% | Kir2-1 spec 42% | HEK293 Tl ctr 50%
CCOC(=O)COn1c(=O)c(-c2cccs2)[n+]([O-])c2ccccc21	KCNK9 inh -8.3 | KCNK9 inh conf 46% | Kir2-1 spec inactive | HEK293 Tl ctr 47%
S=C(c1c[nH]c2ccc(Br)cc12)N1CCOCC1	KCNK9 inh -8.72 | KCNK9 inh conf 50.0% | Kir2-1 spec inactive | HEK293 Tl ctr inactive
CCc1ccc(CN2CCCC(C(=O)N3CCCCC3)C2)cc1 (stereo not drawn)	none
CCC1(CC)Cc2ccccc2C(=O)N1	none
CCc1ccc(NC(=O)COC(=O)/C(=C/c2ccccc2OC)c2ccccc2)cc1	none | KCNK9 inh conf inactive | Kir2-1 spec inactive | HEK293 Tl ctr inactive
COc1ccc(CCNC(=O)CSc2nc(-c3ccco3)cc(C(F)(F)F)n2)cc1	none
O=C(Nc1ccc(F)cc1)c1sccc1SCc1cccc(C(F)(F)F)c1	KCNK9 inh -13 | KCNK9 inh conf 62% | Kir2-1 spec 46% | HEK293 Tl ctr 48%
O=C1OCCN1C(=O)[C@H]1[C@H](c2ccc([N+](=O)[O-])cc2)C(c2ccc(F)cc2)=NN1c1ccc(Br)cc1	none (no result: Kir21 inh, KCNK9 inh, hERG rescue, KCNQ1 act, KCNQ1 inh)
CN(C)C(=O)C(=O)c1cccn1-c1cccc(Cl)c1C#N	none
COc1ccc(OCC(=O)Nc2c3c(nn2C(C)(C)C)CSC3)cc1	KCNK9 inh -14 | KCNK9 inh conf 57% | Kir2-1 spec inactive | HEK293 Tl ctr 24%
Cc1ccc(SCCNC(=S)Nc2ccccc2)cc1	none
Cc1cc(Cl)ccc1C(=O)C1CCCN(C(=O)c2cc(C(C)C)no2)C1 (stereo not drawn)	none | KCNK9 inh conf inactive | Kir2-1 spec inactive | HEK293 Tl ctr inactive
O=C(O)CN1C(=O)/C(=C\c2cc(Br)ccc2OCc2ccc(Cl)cc2)SC1=S	none
CC(C)(C)C(=O)O/N=C1\CCS(=O)(=O)c2sccc21	none
O=C(OC1C2CCC1C1CN(CCc3ccccc3)CC12)c1ccccc1 (stereo not drawn)	none | KCNK9 inh conf inactive | Kir2-1 spec inactive | HEK293 Tl ctr inactive
CC(C)(C)c1ccc(C(=O)NCC(=O)NCc2ccccn2)cc1	none (no result: Kir21 inh, KCNK9 inh, hERG rescue, KCNQ1 act, KCNQ1 inh)
COc1ccccc1C(c1nnnn1C(C)(C)C)N1CCCCCC1 (stereo not drawn)	KCNK9 inh -8.9 | KCNK9 inh conf 30% | Kir2-1 spec inactive | HEK293 Tl ctr 28%
